From ChEMBL document CHEMBL4477216, “Discovery and Optimization of Small Molecule Splicing Modifiers of Survival Motor Neuron 2 as a Treatment for Spinal Muscular Atrophy” (J Med Chem, 2016) come the findings set out here.

Data set [1] is filed under the species Homo sapiens. Description: Inhibition of mRNA splicing of human SMN2 exon 7 transfected in HEK293H cells assessed as maximum fold of increase in full-length SMN2 mRNA level after 24 hrs by RT-qPCR analysis relative to control. The data set is classed as cell-based. Put shortly: (§1)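 HEK293H cells stably carrying the SMN2 minigene (exon 6 to 5' exon 8 fused to firefly luciferase) were plated and held for 6 h, then treated 24 h in duplicate at varying concentrations (0.5% DMSO). Full-length minigene mRNA and GAPDH were quantified by TaqMan RT-qPCR using actual PCR efficiencies. Results were normalized to GAPDH and DMSO and expressed as fold change versus DMSO.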
Background: In qPCR the cycle at which signal appears reflects the starting amount.

For data set [2], the species on record is Homo sapiens. The data set is described as follows: Inhibition of mRNA splicing of human SMN2 exon 7 transfected in HEK293H cells assessed as maximum fold of increase in full-length SMN2 mRNA level after 24 hrs by RT-qPCR analysis relative to GAPDH. The data set is classed as cell-based. The gist of the method:
as §1

Data set [3] is filed under the species Homo sapiens. Description: Inhibition of mRNA splicing of human SMN2 exon 7 transfected in HEK293H cells assessed as compound concentration required to increase full-length SMN2 mRNA level by 1.5 times after 24 hrs by RT-qPCR analysis. Format: cell-based. Put shortly:
as §1

Data set [4] is filed under the species Homo sapiens. The data set is described as follows: Inhibition of mRNA splicing of human SMN2 exon 7 transfected in HEK293H cells assessed as compound concentration required to increase full-length SMN2 mRNA level by 1.5 times after 24 hrs by RT-qPCR analysis relative to GAPDH. Format: cell-based. The gist of the method: as §1
Data set [5] is described as follows: Ratio of drug level in brain to plasma of Sprague-Dawley rat at 10 mg/kg, po measured at 6 hrs. Format: ADME, organism-based. As to conditions: brain and plasma, read-out: BPR. Put shortly:
(§2)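 Male Sprague-Dawley rats got a single oral 10 mg/kg dose as a suspension in 0.5% hydroxypropyl methylcellulose with 0.1% Tween-80. Plasma was sampled at several time points up to 6 h post dose to give AUC0-6h. Total brain concentration was taken at 6 h to give the brain/plasma ratio.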

The species named for data set [6] is Homo sapiens. The data set is described as follows: Inhibition of mRNA splicing of SMN2 exon 7 in GM03813 fibroblasts derived from SMA patient assessed as compound concentration required to increase SMN protein level by 1.5 times after 24 hrs by HTRF assay. (TR-FRET usually uses a lanthanide donor and a delayed reading to cut background.)
Data set [7] is described as follows: Apparent permeability in human Caco2 cells. Format: ADME, cell-based. Conditions: Caco-2. Put shortly:
(§3)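 Bidirectional permeability was measured across a Caco-2 cell monolayer. Papp was reported, and efflux was expressed as the B-A/A-B ratio.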
(Caco-2 cells form a polarised layer with tight junctions and transporters.)

Data set [8] in a line: AUC (0 to 6 hrs) in Sprague-Dawley rat at 10 mg/kg, po. Format: ADME, organism-based. Further details: dose 10 mg/kg, time < 6 hr, route oral. Conditions: in vivo. Put shortly:
as §2

A short description of data set [9]: Protein binding in human plasma. The data set is classed as ADME, cell-free. As to conditions: read-out: PPB (converted).
Data set [10] can be described thus: Efflux ratio of apparent permeability from basolateral to apical over apical to basolateral side in human Caco2 cells. The data set is classed as ADME, cell-based. Conditions: Caco-2. Put shortly: as §3
For data set [11], the species on record is Homo sapiens. The data set is described as follows: Inhibition of mRNA splicing of SMN2 exon 7 in GM03813 fibroblasts derived from SMA patient assessed as maximum fold increase of SMN protein level by 1.5 times after 24 hrs by HTRF assay relative to control.

A value given as a limit tells only on which side of the number the result lay.

For `CN(C)c1ccc2cc(-c3nc4ccccc4o3)c(=O)oc2c1`, the fold change (FC) worked out at 1.2 in the data set filed under Homo sapiens [1] and 1.5 in the data set filed under Homo sapiens [2]. Besides, the values for the EC1.5 in the data set filed under Homo sapiens [3] and in the data set filed under Homo sapiens [4] were over 32 µM and 22000 nM, respectively.

As to `Cc1cn2nc(-c3cc(=O)n4cc(N5CCNCC5)ccc4n3)cc2c(C)n1`, the Kp at 6 h in [5] is under 0.1. Further, the values for the EC1.5 in the data set listed under Homo sapiens [6] and in the data set filed under Homo sapiens [4] were 31 nM and 6 nM, respectively. Moreover, the apparent permeability coefficient (Papp) in data set [7] came out at 14 ×10⁻⁶ cm/s. The AUC(0-t) at 6 h in data set [8] came to 380 ng·h/mL. In addition, the fraction unbound in data set [9] is 0.3. The efflux ratio in data set [10] worked out at 2.8.

With `Cc1cn2cc(-c3cc4ccc(N5CCN(C)CC5)cc4oc3=O)nc2cn1`, the EC1.5 in the data set listed under Homo sapiens [6] was determined as 69 nM. For the same compound, the Papp in [7] was determined as 2.7 ×10⁻⁶ cm/s. The area under the curve AUC(0-t) at 6 h in data set [8] is under 10 ng·h/mL. Further, the fraction unbound in data set [9] was 0.03. Moreover, the efflux ratio in [10] worked out at 0.74.

On to `Cc1cn2cc(-c3cc4ccc(N5CCN(C)CC5)cc4c(=O)o3)nc2cn1`, for which the EC1.5 in the data set listed under Homo sapiens [6] is 120 nM. Moreover, in data set [8], the exposure AUC(0-t) at 6 h was under 10 ng·h/mL.

As to `Cc1cn2cc(-c3cc4ccc(N5CCNCC5)cc4oc3=O)nc2c(C)n1`, the Kp at 6 h in [5] was 6.5. In addition, the EC1.5 in the data set filed under Homo sapiens [6] is 15 nM; in the data set listed under Homo sapiens [4], 2 nM. The compound further gave an AUC(0-t) at 6 h in data set [8] of 340 ng·h/mL.

Consider `Cc1cn2cc(-c3cc4ccc(N5CCN(C)[C@@H](C)C5)cc4oc3=O)nc2c(C)n1`, for which the Kp at 6 h in data set [5] came out at 19. In the data set filed under Homo sapiens [6], the EC1.5 came to 63 nM. In addition, the AUC(0-t) at 6 h in data set [8] is 260 ng·h/mL.

Consider `O=c1oc2cc(N3CCCCC3)ccc2cc1-c1nc2ccccc2o1`, for which the fold change (FC) in the data set filed under Homo sapiens [1] and in the data set listed under Homo sapiens [2] was 1 in each case. Also, the EC1.5 was over 32 µM in the data set listed under Homo sapiens [3] and over 32000 nM in the data set filed under Homo sapiens [4].

As for `Cc1cn2cc(-c3cc4ccc(N5CCNCC5)cc4c(=O)o3)nc2c(C)n1`, the Kp at 6 h in data set [5] amounted to 0.6. Further, the EC1.5 in the data set filed under Homo sapiens [6] is 39 nM; in the data set filed under Homo sapiens [4], 8 nM. For the same compound, in data set [7], the Papp came to 4.4 ×10⁻⁶ cm/s. For the same compound, the AUC(0-t) at 6 h in data set [8] was determined as 280 ng·h/mL. The fraction unbound in [9] was 0.1. In addition, the efflux ratio in data set [10] came out at 2.6.

In the case of `Cc1cn2cc(-c3cc4ccc(N5CCN(C)CC5)cc4oc3=O)nc2c(C)n1`, the Kp at 6 h in data set [5] came to 0.7. For the same compound, the EC1.5 came out at 31 nM in the data set listed under Homo sapiens [6] and 18 nM in the data set filed under Homo sapiens [4]. In addition, the Papp in [7] amounted to 1.4 ×10⁻⁶ cm/s. This compound yielded an AUC(0-t) at 6 h in [8] of 530 ng·h/mL. The fraction unbound in data set [9] is 0.03. Also, the efflux ratio in data set [10] was determined as 1.1.

As to `O=c1oc2cc(N3CCOCC3)ccc2cc1-c1nc2ccccc2o1`, the results for the fold change (FC) in the data set listed under Homo sapiens [1] and in the data set listed under Homo sapiens [2] were 1.1 and 1, respectively. The EC1.5 was over 32 µM in the data set filed under Homo sapiens [3] and over 32000 nM in the data set filed under Homo sapiens [4].

For `O=c1oc2cc(N3CCNCC3)ccc2cc1-c1nc2ccccc2o1`, the fold change (FC) in the data set filed under Homo sapiens [1] is 7; in the data set filed under Homo sapiens [2], 25; in the data set listed under Homo sapiens [11] it was 1. For the same compound, the figures for the EC1.5 in the data set listed under Homo sapiens [6], in the data set filed under Homo sapiens [3] and in the data set filed under Homo sapiens [4] were over 10000 nM, 10 µM and 8700 nM, respectively.

For the compound `COc1ccc(-c2nc3ccc(N4CCNCC4)cc3[nH]c2=O)cc1OC`, the EC1.5 is over 10000 nM in the data set filed under Homo sapiens [6] and 2200 nM in the data set filed under Homo sapiens [4]. Besides, the fold change (FC) in the data set filed under Homo sapiens [11] was found to be 1.1.

On to `Cc1cn2nc(-c3cc(=O)n4cc(N5CCN(C)CC5)ccc4n3)cc2cn1`, for which the EC1.5 in the data set listed under Homo sapiens [6] was 300 nM. In addition, the area under the curve AUC(0-t) at 6 h in data set [8] is under 10 ng·h/mL.

Regarding `COc1ccc(-c2cc(=O)n3cc(N4CCNCC4)ccc3c2)cc1OC`, the values for the EC1.5 in the data set filed under Homo sapiens [6] and in the data set listed under Homo sapiens [4] were 2500 nM and 920 nM, respectively. Moreover, the fold change (FC) in the data set filed under Homo sapiens [11] stood at 1.6.

Broadly, the Papp is a coefficient for how fast a substance crosses the barrier. As usually defined, the AUC(0-t) is the area under the concentration-time curve up to a stated or last time point. For orientation: efflux ratio means the permeability from basolateral to apical divided by that in the opposite direction, in the common usage.
